Experiments:
sTNFα = sTNFα (Homo sapiens, UniProt P01375); experiment: sTNFα target occupancy, ex vivo zymosan stimulation of blood, ELISA; assay type: in vivo
Procedure, shortened: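 Blood came from the 400 and 600 mg single-dose cohorts (pre-dose and 3 h post-dose) and all multiple-dose cohorts (pre-dose Day 1; pre-dose and 3 h Day 14). It was stimulated ex vivo with zymosan. ELISA measured total and compound-occupied TNFα to derive percent occupancy and percent change from baseline, summarised descriptively by group and time point.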

TNF = conditions: read-out: 50% inhibitory concentration [IC50], TNF inhibition; in vitro; cited from earlier work

Sequence of sTNFα (P01375 77-233 limits assumed): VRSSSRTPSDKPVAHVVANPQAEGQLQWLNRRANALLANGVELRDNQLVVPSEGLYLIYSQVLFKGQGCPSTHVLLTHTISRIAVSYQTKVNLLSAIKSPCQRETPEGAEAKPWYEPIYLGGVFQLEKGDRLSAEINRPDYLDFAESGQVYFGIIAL

sTNFα occupancy, mean (sTNFα; MAD 100 mg BID, D14 0 h): 103.1%
sTNFα occupancy, median (sTNFα; MAD 100 mg BID, D14 0 h): 104.0%
sTNFα occupancy, mean (sTNFα; MAD 100 mg BID, D14 3 h): 104.9%
sTNFα occupancy, median (sTNFα; MAD 100 mg BID, D14 3 h): 105.3%
sTNFα occupancy, mean (sTNFα; MAD 100 mg QD, D14 0 h): 95.0%
sTNFα occupancy, median (sTNFα; MAD 100 mg QD, D14 0 h): 96.8%
sTNFα occupancy, mean (sTNFα; MAD 100 mg QD, D14 3 h): 97.2%
sTNFα occupancy, median (sTNFα; MAD 100 mg QD, D14 3 h): 98.4%
sTNFα occupancy, mean (sTNFα; MAD 200 mg BID, D14 0 h): 101.1%
sTNFα occupancy, median (sTNFα; MAD 200 mg BID, D14 0 h): 101.8%
sTNFα occupancy, mean (sTNFα; MAD 200 mg BID, D14 3 h): 105.2%
sTNFα occupancy, median (sTNFα; MAD 200 mg BID, D14 3 h): 106.6%
sTNFα occupancy, mean (sTNFα; MAD 300 mg BID, D14 0 h): 101.3%
sTNFα occupancy, median (sTNFα; MAD 300 mg BID, D14 0 h): 101.8%
sTNFα occupancy, mean (sTNFα; MAD 300 mg BID, D14 3 h): 99.8%
sTNFα occupancy, median (sTNFα; MAD 300 mg BID, D14 3 h): 102.8%
sTNFα target occupancy (sTNFα; SAD 400 mg and 600 mg cohorts, 3 hours after dosing): ~ 100%
sTNFα occupancy, mean (sTNFα; SAD 400 mg, D1 3 h): 102.2%
sTNFα occupancy, median (sTNFα; SAD 400 mg, D1 3 h): 105.3%
sTNFα occupancy, mean (sTNFα; SAD 600 mg, D1 3 h): 109.3%
sTNFα occupancy, median (sTNFα; SAD 600 mg, D1 3 h): 109.2%
SMILES: CN1C(=O)c2cccc(OC(F)F)c2[C@H]2C[C@@H]1c1nc3ccc(-c4cnc(C5(N)CCC5)nc4)cc3n12 [Balinatunfib]
IC50 (TNF): 0.035 µM
